In brackets after ≈: the same amount, converted by molar mass. Activity calls are given as the source filed them. The rule behind the calls is not given here.
Legend:
Type in all cases: functional
Escherichia coli [1] = assay: Ratio of tetracycline MIC to compound MIC for Escherichia coli
Escherichia coli [2] = assay: Antimicrobial activity against Escherichia coli after 24 hrs by spectrophotometry
Outline: (§1)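 Broth MIC read turbidimetrically. Bacteria were pre-cultured 24 h at 37 °C in LB, then held at 4 °C. Compounds active in an agar-well pre-screen (20 mg/ml DMSO, 100 µl per well, 37 °C 24 h) went forward. Dilutions of 1, 5, 10, 15 and 20 mg/ml DMSO from stock were made up to 10 ml LB and inoculated with 10 µl suspension. Triplicate tubes, 37 °C for 24 h, spectrophotometric growth read-out.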

Bacillus thuringiensis [3] = assay: Ratio of tetracycline MIC to compound MIC for Bacillus thuringiensis
Bacillus thuringiensis [4] = assay: Antimicrobial activity against Bacillus thuringiensis after 24 hrs by spectrophotometry; outline: as §1

MIC (Escherichia coli [2]) [mg/mL]	MIC (Bacillus thuringiensis [4]) [mg/mL]	Structure (SMILES)	Ratio (Escherichia coli [1])	Ratio (Bacillus thuringiensis [3])	Activity (Escherichia coli [2])	Activity (Bacillus thuringiensis [4])
≥ 15	≥ 15	CCOC(=O)C1C(c2ccc(OC)cc2)NC(=S)NC1(O)C(F)(F)F (stereo not given)	6	6		
	75 (≈ 169 mM)	CN(C)[C@@H]1C(O)=C(C(N)=O)C(=O)[C@@]2(O)C(O)=C3C(=O)c4c(O)cccc4[C@@](C)(O)[C@H]3C[C@@H]12 [TETRACYCLINE]				
≥ 20	≥ 20	CCOC(=O)C1C(c2ccc(C)cc2)NC(=S)NC1(O)C(F)(F)F (stereo not given)	6	6		
		CCOC(=O)C1C(c2ccc([N+](=O)[O-])cc2)NC(=O)NC1(O)C(F)(F)F (stereo not given)			inactive	inactive
≥ 20	≥ 20	CCOC(=O)C1C(c2ccc(O)cc2)NC(=S)NC1(O)C(F)(F)F (stereo not given)	6	6		
		CCOC(=O)C1C(c2ccc(Cl)cc2)N=C(S)NC1(O)C(F)(F)F (stereo not given)			inactive	inactive
≥ 15	≥ 15	CCOC(=O)C1C(c2ccc(Cl)cc2)NC(=O)NC1(O)C(F)(F)F (stereo not given)	6	6		
≥ 15	≥ 15	CCOC(=O)C1C(c2ccccc2)NC(=S)NC1(O)C(F)(F)F (stereo not given)	6	6		
		CCOC(=O)C1C(c2ccc(F)cc2)NC(=S)NC1(O)C(F)(F)F (stereo not given)			inactive	inactive
≥ 20	≥ 20	CCOC(=O)C1C(c2ccc(O)cc2)NC(=O)NC1(O)C(F)(F)F (stereo not given)	6	6		
≥ 20	≥ 20	CCOC(=O)C1C(c2ccc(C)cc2)NC(=O)NC1(O)C(F)(F)F (stereo not given)	6	6		
≥ 20	≥ 20	CCOC(=O)C1C(c2cccs2)NC(=O)NC1(O)C(F)(F)F (stereo not given)	6	6		
		CCOC(=O)C1C(c2ccccc2)NC(=O)NC1(O)C(F)(F)F (stereo not given)			inactive	inactive
≥ 20	≥ 20	CCOC(=O)C1C(c2ccc(N(C)C)cc2)NC(=S)NC1(O)C(F)(F)F (stereo not given)	6	6		

— ChEMBL document CHEMBL1909517, “Green synthesis and antimicrobial evaluation of some new trifluoromethyl-substituted hexahydropyrimidines by grinding” (2011)
